Laboratory results from ChEMBL document CHEMBL3808334, “Synthesis and in vitro evaluation of novel triazine analogues as anticancer agents and their interaction studies with bovine serum albumin” (Eur J Med Chem, 2016).

Legend:
EKVX = assay: Growth inhibition of human EKVX cells assessed as cell growth at 10^-8 M incubated for 48 hrs by sulforhodamine B assay; type: functional; settings: read-out: Activity
Summary of the method: (§1)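 Cells seeded at 5,000–40,000/well according to doubling time and preincubated 24 h at 37 °C, 5% CO2. Time-zero plates were TCA-fixed. DMSO concentrate was diluted in medium with 50 µg/ml gentamicin to give five concentrations (10-fold or ½ log steps), then exposed 48 h. Cells were TCA-fixed, stained with 0.4% SRB and read at 515 nm. Percent growth was taken against time-zero and control; GI50, TGI and LC50 derived.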

K562 = assay: Growth inhibition of human K562 cells assessed as cell growth at 10^-7 M incubated for 48 hrs by sulforhodamine B assay; type: functional; settings: K562, 48 h, read-out: Activity
Albumin = Albumin (Bos taurus, UniProt P02769); assay: Binding affinity to bovine serum albumin assessed as isoemissive point up to 20 uM by fluorescence spectroscopic analysis relative to control; type: ADME; settings: cattle, isolated protein
Albumin, sequence (P02769 whole entry): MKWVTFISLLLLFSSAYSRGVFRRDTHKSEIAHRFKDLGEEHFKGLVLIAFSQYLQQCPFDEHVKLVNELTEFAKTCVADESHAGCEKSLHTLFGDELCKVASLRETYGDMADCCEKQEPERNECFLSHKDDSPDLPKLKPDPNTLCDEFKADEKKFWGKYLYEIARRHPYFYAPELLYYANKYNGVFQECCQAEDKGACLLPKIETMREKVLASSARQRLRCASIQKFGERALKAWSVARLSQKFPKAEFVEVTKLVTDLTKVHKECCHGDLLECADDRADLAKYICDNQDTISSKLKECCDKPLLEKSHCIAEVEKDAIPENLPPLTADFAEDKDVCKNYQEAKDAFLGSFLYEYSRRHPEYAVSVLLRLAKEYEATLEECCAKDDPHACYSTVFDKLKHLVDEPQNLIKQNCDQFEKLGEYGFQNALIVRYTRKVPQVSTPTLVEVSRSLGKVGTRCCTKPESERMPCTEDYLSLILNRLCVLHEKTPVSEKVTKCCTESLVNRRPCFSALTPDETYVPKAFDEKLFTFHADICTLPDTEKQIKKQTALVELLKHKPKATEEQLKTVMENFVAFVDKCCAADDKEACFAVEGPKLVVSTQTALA
Summary of the method: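 Fluorescence titration of 10 µM BSA in 0.1 M phosphate buffer pH 7.4 with compound at 0–20 µM, diluted from DMSO stocks. Excitation 280 nm, slit 10 nm, 1 cm quartz cell, 300 K. Changes in the 350 nm Trp emission, new bands near 370–373 nm and isoemissive points are read against BSA alone.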

MDA-MB-231 = assay: Growth inhibition of human MDA-MB-231 cells assessed as cell growth at 10^-7 M incubated for 48 hrs by sulforhodamine B assay; type: functional; settings: MDA-MB-231, 48 h, read-out: Activity
NCI-H522 = assay: Growth inhibition of human NCI-H522 cells assessed as cell growth at 10^-6 M incubated for 48 hrs by sulforhodamine B assay; type: functional; settings: NCI-H522, 48 h, read-out: Activity
SN12C [1] = assay: Growth inhibition of human SN12C cells assessed as cell growth at 10^-7 M incubated for 48 hrs by sulforhodamine B assay; type: functional; settings: read-out: Activity
[2] = Growth inhibition of human SNB19 cells assessed as cell growth at 10^-4 M incubated for 48 hrs by sulforhodamine B assay; type: functional; settings: SNB-19, 48 h, read-out: Activity
[3] = Growth inhibition of human PC3 cells assessed as cell growth at 10^-4 M incubated for 48 hrs by sulforhodamine B assay; type: functional; settings: PC-3, 48 h, read-out: Activity
[4] = Growth inhibition of human Caki1 cells assessed as cell growth at 10 uM incubated for 48 hrs by sulforhodamine B assay; type: functional; settings: CAKI-1, 48 h, read-out: Activity
Summary of the method: (§2)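 Primary screen at one dose (10 µM) across 60 human cancer cell lines. Readout was growth percent relative to untreated control and time-zero.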

MDA-MB-435 = assay: Growth inhibition of human MDA-MB-435 cells assessed as cell growth at 10 uM incubated for 48 hrs by sulforhodamine B assay; type: functional; settings: MDA-MB-435, 48 h, read-out: Activity
A549 = assay: Growth inhibition of human A549/ATCC cells assessed as cell growth at 10^-8 M incubated for 48 hrs by sulforhodamine B assay; type: functional; settings: A549, 48 h, read-out: Activity
Summary of the method: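 Five-dose assay: five concentrations from 10-fold or ½-log serial dilutions. Cells are plated at 5,000–40,000 per well according to doubling time, grown 24 h, then exposed 48 h at 37 °C, 5% CO₂. Fixed with cold 50% TCA (final addition) for 60 min at 4 °C and stained with 0.4% SRB in 1% acetic acid. Bound dye is solubilized in 10 mM Tris base and read at 515 nm. GI₅₀ is where [(Ti−Tz)/(C−Tz)]×100 = 50, with a time-zero plate as Tz.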

[5] = Growth inhibition of human HCT15 cells assessed as cell growth at 10 uM incubated for 48 hrs by sulforhodamine B assay; type: functional; settings: HCT-15, 48 h, read-out: Activity; summary of the method: as §2
[6] = Growth inhibition of human HOP92 cells assessed as cell growth at 10^-7 M incubated for 48 hrs by sulforhodamine B assay; type: functional; settings: HOP-92, 48 h, read-out: Activity
NCI/ADR-RES = assay: Growth inhibition of human NCI/ADR-RES cells assessed as cell growth at 10^-8 M incubated for 48 hrs by sulforhodamine B assay; type: functional; settings: read-out: Activity
NCI-H23 = assay: Growth inhibition of human NCI-H23 cells assessed as cell growth at 10^-8 M incubated for 48 hrs by sulforhodamine B assay; type: functional; settings: NCI-H23, 48 h, read-out: Activity
NCI-H460 = assay: Growth inhibition of human NCI-H460 cells assessed as cell growth at 10^-5 M incubated for 48 hrs by sulforhodamine B assay; type: functional; settings: NCI-H460, 48 h, read-out: Activity
[7] = Growth inhibition of human OVCAR5 cells assessed as cell growth at 10^-8 M incubated for 48 hrs by sulforhodamine B assay; type: functional; settings: OVCAR-5, 48 h, read-out: Activity
[8] = Growth inhibition of human SW620 cells assessed as cell growth at 10^-8 M incubated for 48 hrs by sulforhodamine B assay; type: functional; settings: SW-620, 48 h, read-out: Activity
[9] = Growth inhibition of human RPMI8226 cells assessed as cell growth at 10^-7 M incubated for 48 hrs by sulforhodamine B assay; type: functional; settings: RPMI-8226, 48 h, read-out: Activity
[10] = Growth inhibition of human HCC2998 cells assessed as cell growth at 10^-5 M incubated for 48 hrs by sulforhodamine B assay; type: functional; settings: HCC 2998, 48 h, read-out: Activity; summary of the method: as §1
SN12C [11] = assay: Growth inhibition of human SN12C cells assessed as cell growth at 10^-6 M incubated for 48 hrs by sulforhodamine B assay; type: functional; settings: read-out: Activity
T47D = assay: Growth inhibition of human T47D cells assessed as cell growth at 10^-4 M incubated for 48 hrs by sulforhodamine B assay; type: functional; settings: read-out: Activity
MCF7 = assay: Growth inhibition of human MCF7 cells assessed as cell growth at 10^-4 M incubated for 48 hrs by sulforhodamine B assay; type: functional; settings: MCF7, 48 h, read-out: Activity
[12] = Growth inhibition of human TK10 cells incubated for 48 hrs by sulforhodamine B assay; type: functional; settings: TK-10, 48 h
Summary of the method: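 Cells were plated at 5,000–40,000 per well according to doubling time and preincubated 24 h at 37 °C in 5% CO2; time-zero plates were then TCA-fixed. Five concentrations (10-fold or ½-log dilutions, DMSO stock) were incubated 48 h. Cells were TCA-fixed, stained with 0.4% SRB and read at 515 nm. GI50 was taken where [(Ti−Tz)/(C−Tz)]×100 = 50.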

SK-MEL-28 = assay: Growth inhibition of human SK-MEL-28 cells assessed as cell growth at 10 uM incubated for 48 hrs by sulforhodamine B assay; type: functional; settings: SK-MEL-28, 48 h, read-out: Activity
Malme-3M = assay: Growth inhibition of human MALME-3M cells assessed as cell growth at 10 uM incubated for 48 hrs by sulforhodamine B assay; type: functional; settings: read-out: Activity
[13] = read-out: LC50 (the source's name)
[14] = read-out: pLC50 (the source's name) (converted)

Compound | growth at 0.01 µM (EKVX) [%] | growth at 0.1 µM (K562) [%] | Activity (Albumin) [nm] | growth at 0.1 µM (MDA-MB-231) [%] | growth at 1 µM (NCI-H522) [%] | growth at 0.1 µM (SN12C [1]) [%] | growth at 100 µM [2] [%] | growth at 100 µM [3] [%] | growth at 10 µM [4] [%] | growth at 10 µM (MDA-MB-435) [%] | growth at 0.01 µM (A549) [%] | growth at 10 µM [5] [%] | growth at 0.1 µM [6] [%] | growth at 0.01 µM (NCI/ADR-RES) [%] | growth at 0.01 µM (NCI-H23) [%] | growth at 10 µM (NCI-H460) [%] | growth at 0.01 µM [7] [%] | growth at 0.01 µM [8] [%] | growth at 0.1 µM [9] [%] | growth at 10 µM [10] [%] | further results
Fc1ccc(-c2nc(Nc3ccc(-c4nc5ccccc5[nH]4)cc3)nc(N3CCOCC3)n2)cc1 | 93 | 101 | 341 | 86 | 97 | 90 | 4 | -6 | -56.6 | -38 | 95 | -62.2 | 104 | 98 | 94 | -22 | 93 | 97 | 99 | 4 | growth at 1 µM (SN12C [11]): 89%; growth at 100 µM (T47D): -44%; growth at 100 µM (MCF7): 1%; GI50 ([12]; read-out: GI50): 2.91 µM; CC50 [12, 13]: > 100 µM; TGI ([12]; read-out: TGI): 8.54 µM; GI50 ([12]; read-out: pGI50 (converted)): 2.88 µM; CC50 [12, 14]: > 100 µM; TGI ([12]; read-out: pTGI (converted)): 8.51 µM; growth at 10 µM (SK-MEL-28): -34%; growth at 10 µM (Malme-3M): -65.7%
c1ccc(-c2nc(Nc3ccc(-c4nc5ccccc5[nH]4)cc3)nc(N3CCOCC3)n2)cc1 | 92 | 96 | 357 | 86 | 109 | 90 | -48 | -82 | -89.4 | -81.1 | 103 | -68.9 | 107 | 95 | 95 | -70 | 90 | 98 | 97 | -62 | growth at 1 µM (SN12C [11]): 85%; growth at 100 µM (T47D): -56%; growth at 100 µM (MCF7): -52%; GI50 ([12]; read-out: GI50): 2.15 µM; CC50 [12, 13]: 6.58 µM; TGI ([12]; read-out: TGI): 3.76 µM; GI50 ([12]; read-out: pGI50 (converted)): 2.14 µM; CC50 [12, 14]: 6.61 µM; TGI ([12]; read-out: pTGI (converted)): 3.8 µM; growth at 10 µM (SK-MEL-28): -82.8%; growth at 10 µM (Malme-3M): -77.3%
Clc1ccc(-c2nc(Nc3ccc(-c4nc5ccccc5[nH]4)cc3)nc(N3CCOCC3)n2)cc1 | 90 | 92 | 349 | 92 | 77 | 92 | 1 | -45 | -93.6 | -86.1 | 96 | -92.6 | 89 | 98 | 97 | -73 | 97 | 94 | 99 | -57 | growth at 1 µM (SN12C [11]): 47%; growth at 100 µM (T47D): -32%; growth at 100 µM (MCF7): -17%; GI50 ([12]; read-out: GI50): 1.96 µM; CC50 [12, 13]: 5.97 µM; TGI ([12]; read-out: TGI): 3.42 µM; GI50 ([12]; read-out: pGI50 (converted)): 1.95 µM; CC50 [12, 14]: 6.03 µM; TGI ([12]; read-out: pTGI (converted)): 3.39 µM; growth at 10 µM (SK-MEL-28): -84.7%; growth at 10 µM (Malme-3M): -73.4%
c1ccc2[nH]c(-c3ccc(Nc4nc(N5CCCCC5)nc(N5CCOCC5)n4)cc3)nc2c1 | 93 | 107 | 350 | 98 | 94 | 94 | -1 | -19 | -46.9 | -27.3 | 94 | -33.9 | 93 | 99 | 98 | -26 | 101 | 97 | 95 | 9 | growth at 1 µM (SN12C [11]): 100%; growth at 100 µM (T47D): -43%; growth at 100 µM (MCF7): -5%; GI50 ([12]; read-out: GI50): 3.21 µM; CC50 [12, 13]: > 100 µM; TGI ([12]; read-out: TGI): 9.26 µM; GI50 ([12]; read-out: pGI50 (converted)): 3.24 µM; CC50 [12, 14]: > 100 µM; TGI ([12]; read-out: pTGI (converted)): 9.33 µM; growth at 10 µM (SK-MEL-28): -30.2%; growth at 10 µM (Malme-3M): -50.2%
